# Experimental data reported in the RNAGym collection of RNA variant scans (doi:10.1126/science.aae0568).
# Variants at the floor of the assay were thinned out.
# B1: tRNA (parent)
# chain: GUUCCGUUGGCGUAAUGGUAACGCGUCUCCCUCCUAAGGAGAAGACUGCGGGUUCGAGUCCCGUACGGAACG
# Variants of: B1
# Experiment: yeast fitness relative to wild type (ratio to wild type); higher = fitter; tRNA-Arg(CCU), competitive growth, 37 C, YPD
# Procedure, shortened: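 A pool of Saccharomyces cerevisiae strains, each with a tRNA-Arg(CCU) gene variant at the native genomic locus, was competed in YPD at 37°C for 24 hours across six parallel replicates. The variants had been chemically synthesised at a 3% per-site mutation rate over 69 sites, and gene amplicons before and after competition were read by 100-nucleotide paired-end sequencing. Darwinian fitness relative to wild type rested on changes in genotype frequencies. Genotypes required ≥ 100 starting reads, and estimates < 0.5 were set to 0.5.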
row,Variant,yeast fitness
1,GUUCCGUUGGCGUAUUGGUAACGCGUCUCCCUCCUAAGGAGAAGACUGCGGGUUCGAGUCCCGUACGGUACG [A15U A69U],0.696
2,GUUCCGUUGGCGUAUUGGUAACGCGUCUCCCUCCUAAGGAGUAGAUUGCGGGUUGGAGUCCCGUACGGAACG [A15U A42U C46U C55G],≤ 0.5
3,GUUCCGUUGGCGUAUUGGUAAGGCGUCUCCGGCCUAAGGAGAAGACUGCGGGUUCGAGUCCCGUACGGAACG [A15U C22G C31G U32G],0.626
4,GUUCCGUUGGCGUAUUGGUAACGCGUCUCCCUCCUAAGGAGAAGCCUGGGGGUUCGACUCCCGUACGGAACG [A15U A45C C49G G58C],≤ 0.5
5,GUUCCGUUGGCGUAUUGGUAAUGCGUCUCCCUCCUAAGGAGAACACUGCGGGUUCGAGUCCCGUACGGAACG [A15U C22U G44C],≤ 0.5
6,GUUCCGUUGGCGUAUUGGUAACGCGUCUCCCUCCUAAGGAGAAGACUGCGGGUUCGAGUCCCGUCCGGAACG [A15U A65C],0.698
7,GUUCCGUUGGCGUAUUGGUAACGGGUCUCCCUCCUAAGGAGAAGGCUGCGGAUACGAGUCCCGUACGGAACG [A15U C24G A45G G52A U54A],≤ 0.5
8,GUUCCGUUGGCGUAUUGGUAACGUGUCUCCCUCCUAUGGAGAAGACUGCGGGUUCGAGUCCCGUACGGAACG [A15U C24U A37U],≤ 0.5
9,GUUCCGUUGGCGUAUUGGUAACGCGUAUCCCUCCUAAGGAGAAGACUGCGGGUUCGAGUCCCGUACGGAACG [A15U C27A],0.593
10,GUUCCGUUGGCGUAUUGGUAACGGGUCUCCCUCCUAAGGAGAACACUGCGGGUUCGACUCCCGUACGUAACG [A15U C24G G44C G58C G68U],≤ 0.5
11,GUUCCGUUGGCGUAUUGGUAACGGGUCUCCCUCCUAAGGAGAAGACUGCGGGUUCGAGUCCCGUUCGGAACG [A15U C24G A65U],≤ 0.5
12,GUUCCGUUGGCGUAUUGGUAACGCGUCUCCCUCCUAAGGAGAAGGCUGCGGGUUCGAGUCCCGUACGGAACG [A15U A45G],0.732
13,GUUCCGUUGGCGUAUUGGUAACGCGUCUCCCUCCUAAGGAGAAGUCUGCGGGUUCGAGUCCCGUACGGAACG [A15U A45U],0.593
14,GUUCCGUUGGCGUAUUGGUAAGGCGUCUCCCUCCUAAGGAGAAGACUGCGGCUUCGAGUCCCGUCCGGAACG [A15U C22G G52C A65C],≤ 0.5
15,GUUCCGUUGGCGUAUUGGUAACGGGUCUCUCUCCUAAGGAGAAGACUGCGGGUUCGAGUCCCGUACGGAACG [A15U C24G C30U],0.608
16,GUUCCGUUGGCGUAUUGGUAAGGCGUCUCCUUCCUAAGGAGAAGACUGCGGGUUCGAGUCCCGUUCGGUACG [A15U C22G C31U A65U A69U],≤ 0.5
17,GUUCCGUUGGCGUAUUGGUAAGGCGUCUCCUUCCUAAGGAGAAGACUGCGGGUUCGCGUCCCGUACGGAACG [A15U C22G C31U A57C],≤ 0.5
18,GUUCCGUUGGCGUAUUGGUAACGGGUCUCUCUCCUAAGGAGAAGACUGCGGGUUCGUGUCCCGUACGGCACG [A15U C24G C30U A57U A69C],≤ 0.5
19,GUUCCGUUGGCGUAUUGGUAACGGGUCUCCCUCCUAAGGAGAAGACUGCGGGUUCGAGUCCCAUACGGAACG [A15U C24G G63A],≤ 0.5

row,Variant,yeast fitness
1,GUUCCGUUGGCGUAUUGGUAACGCGUAUCCCUCCUAAGGAGACGACUGCGGGUUCGAGUCCCGUACGGAACG [A15U C27A A43C],0.592
2,GUUCCGUUGGCGUAUUGGUAACGCGUCUCCCUCCUAAGGAGCAGACAGCGGGUUCGAGUCCCCUACGGCACG [A15U A42C U47A G63C A69C],≤ 0.5
3,GUUCCGUUGGCGUAUUGGUAACGGGUCUCCCCCCUAAGGAGCCGACUGCGGGUUCGAGUCCCGUACGGAACG [A15U C24G U32C A42C A43C],≤ 0.5
4,GUUCCGUUGGCGUAUUGGUAACGCGUCUCCCUCCUAAGGAGAAGACUGCGGGUUCGUGUCCCGUACGGAACG [A15U A57U],0.666
5,GUUCCGUUGGCGUAUUGGUAACGGGUCUCCCUCUUAAGGAGAAGACUGCGGGCUGGAGUCCAGUACGGAACG [A15U C24G C34U U53C C55G C62A],≤ 0.5
6,GUUCCGUUGGCGUAUUGGUAACGGGUCUCCCUCCUAAGGAGAAGACUGCGGGAUCGAGUCCCGAACGGAACG [A15U C24G U53A U64A],≤ 0.5
7,GUUCCGUUGGCGUAUUGGUAACGCGUCUCCCUCCUAAGGAGUAGACUGGGGGUUCGAGUACCGUACGGAACG [A15U A42U C49G C60A],≤ 0.5
8,GUUCCGUUGGCGUAUUGGUAACGCGUCUCCCUCCUAAGGAGAUGACUGCGGGUUGGAGUCCCGUACGGAACG [A15U A43U C55G],≤ 0.5
9,GUUCCGUUGGCGUAUUGGUAACGCGUCUCCCUCCUAAGGAGAAGUCUGCGGGUUCGAGUCCCGUACGGCACG [A15U A45U A69C],0.647
10,GUUCCGUUGGCGUAUUGGUAACGAAUCUCCCUCCUAAGGAGAAGACCGCGGCUUCGAGUCCUGUAAGGACCG [A15U C24A G25A U47C G52C C62U C66A A70C],≤ 0.5
11,GUUCCGUUGGCGUAUUGGUAACGCGUCUCCCUCCUAAGGAGAUGACUACGGGUUCGAGUCCCGUACGCAACG [A15U A43U G48A G68C],≤ 0.5
12,GUUCCGUUGGCGUAUUGGUAACGGGUCUCCCUCCUAAGGAGAAGACUGCGGGUUCGAGUCCUGUACGGUACG [A15U C24G C62U A69U],≤ 0.5
13,GUUCCGUUGGCGUAUUGGUAACGCGUCUCCCUCCUAAGGAGAGGACAGCGGGUUCGAGUCCCGUACGGAACG [A15U A43G U47A],0.547
14,GUUCCGUUGGCGUAUUGGUAACGCGUCUCCCUCCUAAGGAGAAGACUGCGGGUUCGAGUCCCGUACGGACCG [A15U A70C],0.867
15,GUUCCGUUGGCGUAUUGGUAACGCGUCUCCCUCCUAAGGAGAAGACUGCGGGUUCGAGUCCCGUACGGAUCG [A15U A70U],0.836
16,GUUCCGUUGGCGUAUUGGUAACGCGUCUCCCUCCUAAGGAGAAGACUGCGGGUUCGAGUCCCGUACGGAGCG [A15U A70G],0.663
17,GUUCCGUUGGCGUAUUGGUAAUGCGUCUCCCUCCUAAGGAGAAGACUGCGGAUUCGAGUCCCGUACGGAACG [A15U C22U G52A],0.596
18,GUUCCGUUGGCGUAUUGGUAACGCGUCUCCCUCCUAAGGAGAAGACUGCGGGUUCGCGUCCCGUGCGGAACG [A15U A57C A65G],≤ 0.5
